The target of assay [1] is Protease (Human immunodeficiency virus 1) (UniProt Q9YQ12). Kind of assay: Inhibition of recombinant HIV1 protease at 10 uM by HPLC method. The essentials: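 Recombinant HIV-1 protease with HIV-1 Protease Substrate III in 50 mM sodium acetate pH 4.9, 200 mM NaCl, 5 mM DTT, 10% glycerol; inhibitors added from DMSO (5% v/v final). Enzyme addition starts the reaction, run 3.5 min at 37 °C, then quenched with 10% TFA. Substrate conversion is read by reverse-phase C18 HPLC (5–50% acetonitrile, 0.1% TFA), against inhibitor-free 5% DMSO baseline.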

Assay [2] concerns Human immunodeficiency virus 1. Kind of assay: Antiviral activity against HIV1 assessed as inhibition of viral infection at 10 uM by cell-based assay. It counts as functional.
Assay [3] concerns Human immunodeficiency virus 1. Kind of assay: Antiviral activity against HIV1 assessed as inhibition of viral infection by cell-based assay. It counts as functional, organism-based.

Sequence of Protease (Human immunodeficiency virus 1) (Q9YQ12 as listed by the source): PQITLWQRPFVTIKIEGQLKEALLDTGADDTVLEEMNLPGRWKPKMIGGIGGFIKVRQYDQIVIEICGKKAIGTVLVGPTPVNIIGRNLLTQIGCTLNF

One may read the inhibition as the drop in the measured response relative to a control, in per cent. As to `O=C(N[C@H](CO)c1ccccc1)[C@@H](CSC[C@@H](Cc1ccccc1)C(=O)N[C@H](CO)c1ccccc1)Cc1ccccc1`, the inhibition in assay [1] turned out to be 41%. Further, in assay [2], the inhibition at 10 µM was found to be 1.4%.

As to `CNC(=O)[C@@H](NC(=O)[C@@H](CSC[C@@H](Cc1ccccc1)C(=O)N[C@H](C(=O)NC)C(C)C)Cc1ccccc1)C(C)C`, the inhibition in assay [1] worked out at 87%. In addition, in assay [2], the inhibition at 10 µM is 12.6%.

As to `N=[S+]([O-])(C[C@H](Cc1ccccc1)C(=O)N[C@@H](CO)c1ccccc1)C[C@H](Cc1ccccc1)C(=O)N[C@@H](CO)c1ccccc1`, the inhibition in assay [1] came to 87%. In addition, the inhibition at 10 µM in assay [2] was found to be 0%.

In the case of `CNC(=O)[C@H](NC(=O)[C@@H](Cc1ccccc1)C[S+](=N)([O-])C[C@H](Cc1ccccc1)C(=O)N[C@@H](C(=O)NC)C(C)C)C(C)C`, in assay [1], the inhibition was 99%. In assay [2], the inhibition at 10 µM was 5.5%.

Usually IC50 stands for the concentration at which inhibition is half-maximal. For `CN=[S+]([O-])(C[C@H](Cc1ccccc1)C(=O)N[C@@H]1c2ccccc2C[C@@H]1O)C[C@H](Cc1ccccc1)C(=O)N[C@@H]1c2ccccc2C[C@@H]1O`, the IC50 in assay [3] was greater than 10 µM.

Take `O=C(N[C@@H](CO)c1ccccc1)[C@@H](Cc1ccccc1)C[S+]([O-])C[C@H](Cc1ccccc1)C(=O)N[C@@H](CO)c1ccccc1`: in assay [1], the inhibition turned out to be 47%. In addition, the inhibition at 10 µM in assay [2] worked out at 0%.

On to `O=C(N[C@@H](CO)c1ccccc1)[C@@H](CSC[C@@H](Cc1ccccc1)C(=O)N[C@@H](CO)c1ccccc1)Cc1ccccc1`, for which the inhibition in assay [1] was 51%. Also, in assay [2], the inhibition at 10 µM was found to be 15.4%.

Turning to `CNC(=O)[C@H](NC(=O)[C@@H](Cc1ccccc1)C[S+]([O-])C[C@H](Cc1ccccc1)C(=O)N[C@@H](C(=O)NC)C(C)C)C(C)C`, in assay [1], the inhibition was found to be 90%. For the same molecule, the inhibition at 10 µM in assay [2] amounted to 2.1%.

Take `N=[S+]([O-])(C[C@H](Cc1ccccc1)C(=O)N[C@H](CO)c1ccccc1)C[C@H](Cc1ccccc1)C(=O)N[C@H](CO)c1ccccc1`: in assay [1], the inhibition turned out to be 54%. The inhibition at 10 µM in assay [2] came to 0%.

`O=C(N[C@H](CO)c1ccccc1)[C@@H](Cc1ccccc1)C[S+]([O-])C[C@H](Cc1ccccc1)C(=O)N[C@H](CO)c1ccccc1`: the inhibition in assay [1] worked out at 50%. Besides, the inhibition at 10 µM in assay [2] was 2.5%.

For the origin of these results see ChEMBL document CHEMBL1157558, “Design, asymmetric synthesis, and evaluation of pseudosymmetric sulfoximine inhibitors against HIV-1 protease” (Bioorg Med Chem, 2010).
